# Shown is part of a subset that was picked to be rich in hits.
# ALR H2O2 inh = inhibitors of human ALR sulfhydryl oxidase, primary screen, biochemical, H2O2 detection, HRP-luminol luminescence, single point | FAD-linked sulfhydryl oxidase ALR (Homo sapiens), P55789 | purified ALR, DTT oxidation | inhibition, % (concentration not given with the values) | 3.8% of 290,000 active | AID 485317, 2010;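 active = mean replicate inhibition above about 79%, with every replicate also reaching it, limit read from the data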
# Target sequence (P55789 whole entry, looked up): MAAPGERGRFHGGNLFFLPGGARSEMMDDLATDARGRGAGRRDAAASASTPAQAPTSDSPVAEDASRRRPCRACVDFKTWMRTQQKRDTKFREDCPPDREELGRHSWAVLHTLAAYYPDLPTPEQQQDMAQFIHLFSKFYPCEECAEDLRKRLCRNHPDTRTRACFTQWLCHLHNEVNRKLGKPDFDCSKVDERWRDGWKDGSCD
# T cell modulator = modulators of CD8 T cell-vesicle binding, primary screen, mouse 2C CD8+ T cells, flow cytometry | 2C CD8+ T cell-vesicle binding; stronger effect = lower value | response (vesicle binding), % at 7 µM | 0.068% of 330,000 active;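 active = response, share of CD8 T cells binding vesicles, and their 90th percentile fluorescence all below set limits, cut at about 80% in these data, passing the limit was not always enough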;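 note: values below 100% mean blocked vesicle binding to the CD8+ T cells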
#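 System: murine 2C transgenic CD8+ T lymphocytes; also added: QL9-loaded Drosophila micro-vesicles; times: binding 1.5 h at 37 °C; measured by: flow cytometry, PE anti-B7-1 (FL2) versus Alexa647 anti-CD8 (FL8), PFA-fixed; control set: Peptide-free naked vesicles (low) and QL9 vesicles with 0.7% DMSO vehicle (high)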
# N-glyco inh = increase of ERlucT glycosylation luciferase signal, primary screen, N-linked glycosylation inhibitor project, D54 ERlucT cells, luminescence, set 2. D54 ERlucT glycosylation luciferase reporter, 24 h; percent of 100 nM tunicamycin response. 0.23% of 360,000 active. reporter increase, % at 12.5 µM;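 active = mean luciferase reporter signal, scaled so untreated is 0 and the glycosylation-blocking control 100, at or above a set limit in every replicate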;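 note: luciferase carries N-glycosylation sites so blocking glycosylation raises the light; 0% = median of neutral control wells and 100% = median of 100 nM tunicamycin wells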
# * hit, by the source's call; i = inactive; . = no result shown.
SMILES,ALR H2O2 inh,T cell modulator,N-glyco inh
CC(=O)Nc1ccc2c(c1)C(C)(C)C(C)N2C (stereo not given),98.9*,386.0,.
CCOC(=O)CSc1nc(C(C)C)nc2ccccc12,-3.6,583.7,0.3
O=C(Nc1ccc(O)cc1)N1CCOCC1,99.0*,306.7,2.7
CC(C)(C)c1ccc(-c2nnc(SCC(=O)NC3CCS(=O)(=O)C3)n2N)cc1 (stereo not given),-2.4,300.7,1.7
O=C(O)/C=C\C(=O)Nc1ccc(N2CCN(c3cccc(Cl)c3)CC2)cc1,98.5*,415.9,0.2
C[C@@H]1CCC2[C@](C)(CO)[C@@H](O)CC[C@]2(C)[C@@]12C[C@](CO)(CC(=O)O)CO2 (stereo not given in full),-6.0,223.3,-0.3
O=C(c1ccc(CS(=O)Cc2ccc(Cl)cc2)o1)N1CCN(c2ccccc2)CC1 (stereo not given),93.1*,137.6,-0.5
COc1cc(/C=N/n2nnnc2N)ccc1OC(C)=O,5.5,160.1,-0.4
CCn1ncc(C2=NOC(C(=O)Nc3ccc(C)cc3)C2)c1C (stereo not given),-6.3,188.1,-0.9
Cc1c(-c2csc(N)n2)c2ccccc2n1C,38.4,584.5,2.5
CCOc1ccc(Nc2ncnc3c2cnn3C)cc1,-3.6,177.9,-0.2
CC1(C(=O)NS(=O)(=O)c2ccccc2Cl)CCN1C(=O)CCC1CCCC1 (stereo not given),.,.,0.6
CC(=O)N1CCN(C(C)=O)c2ccccc21,.,.,1.7
COc1ccccc1OCC(=O)N/N=C/C=C/c1ccc([N+](=O)[O-])o1,.,236.7,57.6*
O=C(N=C1SC2CS(=O)(=O)CC2N1c1cccc(Cl)c1)C1CCCO1 (stereo not given),-2.0,284.2,3.4
CC[C@]1(C(=O)OC)[C@H]2C(=O)N(C)C(=O)[C@H]2[C@H]2CN=C(SCC3CC3)N21,.,.,-0.3
Cc1[nH]n(-c2ccccc2)c(=O)c1Sc1ccc(Cl)cc1,21.8,299.3,0.3
COc1ccccc1NC(=S)N1CCC(C(=O)c2ccc(F)cc2)CC1,-15.4,268.6,3.4
COc1ccc(NC2CCCN(C(=O)c3csc(C(C)C)n3)C2)cc1OC (stereo not given),98.8*,70.5,3.0
O=C(CSc1nc2nccnc2c(=O)n1Cc1cccs1)Nc1ccccc1,98.2*,250.1,-3.5
CCOc1ccc2c(c1)nc(SCC(=O)c1cccs1)n2C,97.0*,264.2,4.4
COCCCn1c(=O)c2sccc2n2c(CCCC(=O)NCC3CCCO3)nnc12 (stereo not given),-3.2,361.1,1.5
COc1cc([N+](=O)[O-])ccc1-c1ccc(C(=O)Nc2ccc(NC(C)=O)cc2)o1,97.8*,476.5,0.8
C=CCc1cc(C)ccc1OCC(O)CN1CCN(c2ccccc2)CC1 (stereo not given),26.5,193.6,1.3
COc1ccc(C(=O)OCC(=O)NCC2CCCO2)cc1 (stereo not given),-3.0,210.3,0.7
SMILES,ALR H2O2 inh,T cell modulator,N-glyco inh
CC1CCN(S(=O)(=O)c2ccc(C(=O)Nc3sccc3C(N)=O)cc2)CC1,8.8,526.4,3.4
Cc1cc(C)cc(Oc2nc3ccccn3c(=O)c2/C=C(\C#N)C(=O)NC2CCS(=O)(=O)C2)c1 (stereo not given),35.2,347.8,9.3
COc1ccc(N2CCN(Cc3nc4c(c(=O)n(C)c(=O)n4C)n3Cc3cccc(C)c3)CC2)cc1,57.2,331.6,1.5
Cc1cc(C)c(OCC(=O)OCC(=O)NCc2ccco2)c(C)c1,.,.,-2.0
Cc1ccc(-n2nc3ccc(NC(=S)NC(=O)/C=C/c4ccco4)cc3n2)cc1,1.5,413.6,-0.4
O=C(c1oc2ccccc2c1CSCc1ccccc1)N1CCN(c2ncccn2)CC1,-8.6,i,-1.9
CC(=O)c1c(C)[nH]c(C(=O)CN2CCN(S(=O)(=O)c3ccccc3F)CC2)c1C,-4.5,424.7,-1.4
Cc1ccc(-n2nc3cc(C)c(NC(=S)NC(=O)/C=C/c4ccco4)cc3n2)cc1,85.9*,370.8,-12.9
CCN(CC)c1ccc2c(c1)CCCN2,96.5*,377.5,.
O=C1Nc2ccc(F)cc2C12OCCO2,-10.8,195.3,2.9
Cc1ccc2nc(NCCCO)[nH]c2c1,97.2*,684.5,2.0
Nc1nnc(SCc2ccc(F)cc2)s1,-2.1,444.5,0.7

# Screening data from PubChem BioAssay.
